# Laboratory results reported in ChEMBL document CHEMBL4257552, “2-Aminobenzimidazoles as antibiofilm agents against Salmonella enterica serovar Typhimurium” (Medchemcomm, 2018).
# Tested on: Salmonella typhimurium
# Assay: Antibiofilm activity against Salmonella typhimurium ATCC 14028 after 24 hrs by crystal violet staining based assay
# Type: functional, organism-based, Salmonella enterica subsp. enterica serovar Typhimurium
# Details: Salmonella enterica, ATCC 14028, 24 h
# Procedure, shortened: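 S. Typhimurium ATCC 14028 overnight TSB culture subcultured to OD600 0.08 in 1:20 TSB:water, compound added at set concentrations, static incubation in PVC 96-well plates 24 h at 30 °C. IC50 from dose-response curves.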
row,Compound,IC50 [µM]
1,CCCCCc1ccc(C(=O)Nc2ccc3c(c2)nc(N)n3C)cc1,20 to 40
2,CCCCCc1ccc(C(=O)Nc2ccc3c(c2)nc(N)n3C(C)C)cc1,20 to 40
3,CCCCCc1ccc(C(=O)Nc2ccc3c(c2)nc(N)n3CCCC)cc1,15 to 20
4,CCCCCCn1c(N)nc2cc(NC(=O)c3ccc(CCCCC)cc3)ccc21,10.8
5,CCCCCCCCn1c(N)nc2cc(NC(=O)c3ccc(CCCCC)cc3)ccc21,6.66
6,CCCCCCCCCCCCn1c(N)nc2cc(NC(=O)c3ccc(CCCCC)cc3)ccc21,20 to 40
7,CCCCCc1ccc(C(=O)Nc2ccc3c(c2)nc(N)n3C2CCCC2)cc1,15 to 20
8,CCCCCc1ccc(C(=O)Nc2ccc3c(c2)nc(N)n3CCc2c[nH]c3ccccc23)cc1,10 to 15
9,CCCCCc1ccc(C(=O)Nc2ccc3c(c2)nc(N)n3CCCc2ccccc2)cc1,13.1
10,CCCCCc1ccc(C(=O)Nc2ccc3c(c2)nc(N)n3CCCCc2ccccc2)cc1,9.59
11,CCCCCCn1c(N)nc2ccc(NC(=O)c3ccc(CCCCC)cc3)cc21,10 to 15
12,CCCCCc1ccc(C(=O)Nc2ccc3c(c2)nc(N)n3CCc2cnc[nH]2)cc1,20 to 40
13,Cl.Nc1nc2cc(NC(=O)c3cc(Cl)cc(Cl)c3)ccc2n1CCCc1ccccc1,10 to 15
14,CCCCCCc1ccc(C(=O)Nc2ccc3c(c2)nc(N)n3CCCc2ccccc2)cc1,15 to 20
15,Cl.Nc1nc2cc(NC(=O)Nc3ccc(Cl)c(Cl)c3)ccc2n1CCCc1ccccc1,7.69
16,CCc1ccc(C(=O)Nc2ccc3c(c2)nc(N)n3CCCc2ccccc2)cc1,20 to 40
17,CCCCOc1ccc(C(=O)Nc2ccc3c(c2)nc(N)n3CCCc2ccccc2)cc1,15 to 20
18,CCCCCCCc1ccc(C(=O)Nc2ccc3c(c2)nc(N)n3CCCc2ccccc2)cc1,15 to 20
19,Cl.Nc1nc2cc(NC(=O)c3ccc(Cl)c(Cl)c3)ccc2n1CCCc1ccccc1,6.3
20,CCCCCOc1ccc(C(=O)Nc2ccc3c(c2)nc(N)n3CCCc2ccccc2)cc1.Cl,5.22
21,CCCCCCCC(=O)Nc1ccc2c(c1)nc(N)n2CCCc1ccccc1,> 40

row,Compound,IC50 [µM]
1,CCCCCCCCCCn1c(N)nc2cc(NC(=O)c3ccc(CCCCC)cc3)ccc21,20 to 40
2,CCCCCc1ccc(C(=O)Nc2ccc3nc(N)n(C)c3c2)cc1,20 to 40
3,CCCCCCCCCC(=O)Nc1ccc2c(c1)nc(N)n2CCCc1ccccc1,10 to 15
4,CCCc1ccc(C(=O)Nc2ccc3c(c2)nc(N)n3CCCc2ccccc2)cc1,15 to 20
5,CCCCCc1ccc(C(=O)Nc2ccc3nc(N)n(CC)c3c2)cc1,20 to 40
6,CCCCCCCCCCCC(=O)Nc1ccc2c(c1)nc(N)n2CCCc1ccccc1,> 50
7,CCCCCc1ccc(C(=O)Nc2ccc3c(c2)nc(N)n3CC(C)C)cc1,10 to 15
8,CCCCCc1ccc(C(=O)Nc2ccc3nc(N)n(CCCC)c3c2)cc1,10 to 15
9,CCCCCCC(=O)Nc1ccc2c(c1)nc(N)n2CCCc1ccccc1,20 to 40
10,CCCCc1ccc(C(=O)Nc2ccc3c(c2)nc(N)n3CCCc2ccccc2)cc1,10 to 15
11,CCCCCCCCCCC(=O)Nc1ccc2c(c1)nc(N)n2CCCc1ccccc1,10 to 15
12,Nc1nc2cc(C(=O)Nc3ccc(Cl)c(Cl)c3)ccc2n1CCCc1ccccc1,12.6
13,Nc1nc2cc(NC(=O)c3ccc(Br)c(Br)c3)ccc2n1CCCc1ccccc1,5.38
14,CCCCCCCCc1ccc(C(=O)Nc2ccc3c(c2)nc(N)n3CCCc2ccccc2)cc1,> 50
15,CCCCCc1ccc(C(=O)Nc2ccc3c(c2)nc(N)n3C2CCCCC2)cc1,15 to 20
16,CCCOc1ccc(C(=O)Nc2ccc3c(c2)nc(N)n3CCCc2ccccc2)cc1,10 to 15
17,CCCCCCCCC(=O)Nc1ccc2c(c1)nc(N)n2CCCc1ccccc1,15 to 20
18,Nc1nc2cc(NC(=O)c3cc(Br)cc(Br)c3)ccc2n1CCCc1ccccc1,5.58
19,CCCCCc1ccc(C(=O)Nc2ccc3nc(N)n(C(C)C)c3c2)cc1,20 to 40
20,CCCCCCCCCCCCCC(=O)Nc1ccc2c(c1)nc(N)n2CCCc1ccccc1,> 50
21,CCCCCc1ccc(C(=O)Nc2ccc3[nH]c(N)nc3c2)cc1,20 to 40

# Tested on: Salmonella typhimurium
# Assay: Inhibition of planktonic growth of Salmonella typhimurium ATCC 14028 after 2 to 24 hrs
# Type: organism-based
# Details: salmonella enterica subsp. enterica serovar typhimurium
# Procedure, shortened: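 Overnight TSB culture diluted into fresh 1:20 TSB (OD600 0.08), 3 mL tubes with compound or untreated control, shaken at 30 °C. Samples at 2, 4, 6, 8 and 24 h serially diluted in 1:20 TSB, plated on nutrient agar, incubated overnight at 37 °C, and colonies counted.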
Compound,Activity,growth inhibition (GI)
Cl.Nc1nc2cc(NC(=O)Nc3ccc(Cl)c(Cl)c3)ccc2n1CCCc1ccccc1,Non-Toxic,–
CCCCCOc1ccc(C(=O)Nc2ccc3c(c2)nc(N)n3CCCc2ccccc2)cc1.Cl,–,Non-Toxic

# Tested on: Galleria mellonella
# Assay: Toxicity in Galleria mellonella at 400 mg/kg
# Type: organism-based
# Details: in vivo
row,Compound,Activity
1,Cl.Nc1nc2cc(NC(=O)c3cc(Cl)cc(Cl)c3)ccc2n1CCCc1ccccc1,Non-Toxic
2,Cl.Nc1nc2cc(NC(=O)c3ccc(Cl)c(Cl)c3)ccc2n1CCCc1ccccc1,Non-Toxic
